According to ChEMBL document CHEMBL1140999, “Succinyl hydroxamates as potent and selective non-peptidic inhibitors of procollagen C-proteinase: design, synthesis, and evaluation as topically applied, dermal anti-scarring agents” (Bioorg Med Chem Lett, 2008):
≈ marks a conversion by molar mass, not a printed value.

What was measured:
[1] = target: T1, Bone morphogenetic protein 1 (Homo sapiens, UniProt P13497); test: Inhibition of human procollagen C-proteinase expressed in CHO cells by fluorescence assay; assay type: cell-based
T1 sequence (P13497 whole entry): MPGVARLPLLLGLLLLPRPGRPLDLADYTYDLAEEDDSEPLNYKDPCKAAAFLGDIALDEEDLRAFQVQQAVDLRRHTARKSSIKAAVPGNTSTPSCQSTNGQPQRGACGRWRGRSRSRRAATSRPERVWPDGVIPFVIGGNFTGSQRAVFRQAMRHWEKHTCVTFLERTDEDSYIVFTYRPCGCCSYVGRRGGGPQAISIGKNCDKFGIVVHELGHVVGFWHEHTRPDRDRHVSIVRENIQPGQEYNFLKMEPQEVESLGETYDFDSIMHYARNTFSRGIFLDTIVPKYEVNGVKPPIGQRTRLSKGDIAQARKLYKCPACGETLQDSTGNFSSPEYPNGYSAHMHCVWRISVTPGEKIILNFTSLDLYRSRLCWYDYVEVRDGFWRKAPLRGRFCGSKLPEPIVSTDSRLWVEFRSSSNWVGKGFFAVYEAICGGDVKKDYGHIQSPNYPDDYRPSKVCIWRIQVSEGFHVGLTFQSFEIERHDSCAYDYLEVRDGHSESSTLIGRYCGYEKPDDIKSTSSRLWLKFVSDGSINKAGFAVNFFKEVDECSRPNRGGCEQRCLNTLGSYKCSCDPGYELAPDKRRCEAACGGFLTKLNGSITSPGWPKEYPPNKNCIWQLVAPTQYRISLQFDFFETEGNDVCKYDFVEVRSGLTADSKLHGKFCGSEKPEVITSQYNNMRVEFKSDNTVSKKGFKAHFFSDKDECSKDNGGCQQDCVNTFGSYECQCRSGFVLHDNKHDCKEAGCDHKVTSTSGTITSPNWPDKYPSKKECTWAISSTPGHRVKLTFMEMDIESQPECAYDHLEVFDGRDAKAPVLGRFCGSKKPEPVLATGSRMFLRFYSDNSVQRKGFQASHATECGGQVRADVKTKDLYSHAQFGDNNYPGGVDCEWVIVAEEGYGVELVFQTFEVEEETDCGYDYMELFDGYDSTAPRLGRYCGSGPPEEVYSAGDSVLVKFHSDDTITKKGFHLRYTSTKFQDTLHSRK

Fibroblast [2] = test: Reduction in collagen deposition in human fibroblasts at 10 uM after 8 days by HPLC; assay type: functional; set-up: scale not given: the % may be the effect or the level left
[3] = target: T1, Bone morphogenetic protein 1; test: Inhibition of human procollagen C-proteinase assessed as [3H]procollagen turnover by scintillation counting
Stromelysin-1 = Stromelysin-1 (Homo sapiens, UniProt P08254); test: Inhibition of human MMP3 by fluorescence assay
Sequence of Stromelysin-1 (P08254 whole entry): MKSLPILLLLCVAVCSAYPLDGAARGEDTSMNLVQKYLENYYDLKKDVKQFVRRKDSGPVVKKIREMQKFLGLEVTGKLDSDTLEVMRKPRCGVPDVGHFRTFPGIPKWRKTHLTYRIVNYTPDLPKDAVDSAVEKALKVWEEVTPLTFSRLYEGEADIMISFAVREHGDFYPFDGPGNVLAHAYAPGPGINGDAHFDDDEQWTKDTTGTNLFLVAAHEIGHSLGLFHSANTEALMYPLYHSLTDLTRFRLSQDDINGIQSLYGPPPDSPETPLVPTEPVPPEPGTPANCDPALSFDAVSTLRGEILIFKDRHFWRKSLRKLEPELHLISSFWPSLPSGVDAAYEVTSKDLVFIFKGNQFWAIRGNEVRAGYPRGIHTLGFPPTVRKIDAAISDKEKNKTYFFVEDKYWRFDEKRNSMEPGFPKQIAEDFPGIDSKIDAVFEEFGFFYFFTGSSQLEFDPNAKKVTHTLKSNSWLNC

[4] = Lipophilicity, log D at pH 7.4; assay type: physicochemical; conditions: buffer
[5] = Aqueous solubility in phosphate-buffered saline at pH 7.4 by HPLC; assay type: physicochemical
Zone of skin [6] = test: Effect on transepidermal penetration in human cadaver skin assessed as TED flux after 24 hrs by LC-MS/MS analysis using [14C]mannitol as receptor fluid; assay type: functional
How it was run: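 Human cadaver stratum corneum was mounted in a Franz diffusion cell and exposed for 24 h to a solution in 50% aqueous propylene glycol (pH 6.8). Compound reaching the receptor chamber was measured and a flux rate was calculated. Reported as mean ± SEM, n = 6–10.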

[7] = Elimination half life in rat at 2 mg/kg, iv administered as single dose; assay type: ADME, organism-based; set-up: dose 2 mg/kg, route intravenous; conditions: in vivo, read-out: beta t1/2 (converted)
How it was run: (§1)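 Male rats (n = 2) received a single intravenous dose of 2 mg/kg. Plasma sampling gave half-life, clearance and volume of distribution. Concentrations were also followed after dosing against the assay's limit of quantification.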

[8] = Plasma clearance in rat at 2 mg/kg, iv administered as single dose; assay type: ADME, organism-based; set-up: dose 2 mg/kg, route intravenous; how it was run: as §1
[9] = Plasma concentration in rat at 2 mg/kg, iv administered as single dose after 2 hrs; assay type: ADME, organism-based; set-up: dose 2 mg/kg, route intravenous; how it was run: as §1
[10] = Metabolic stability in dog liver microsomes assessed as half life; assay type: ADME, Canis lupus familiaris, Microsome
[11] = Cmax in dog at 2 mg/kg, po administered as single dose; assay type: ADME, organism-based, Canis lupus familiaris; set-up: dose 2 mg/kg, route oral; conditions: in vivo
How it was run: (§2)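 Male dogs (n = 2) received a single intravenous dose of 0.5 mg/kg or a single oral dose of 2 mg/kg. Plasma concentrations were used to derive half-life, clearance, volume of distribution, Cmax, Tmax and oral bioavailability.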

Zone of skin [12] = test: Effect on transepidermal penetration in human cadaver skin assessed as TED flux after 24 hrs by LC-MS/MS analysis using [14C]mannitol as receptor fluid in presence of propylene glycol-citrate buffer-ethanol; assay type: functional
How it was run: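 Human cadaver stratum corneum was mounted in a Franz diffusion cell and exposed for 24 h to a solution in propylene glycol–citrate buffer–ethanol (20:30:50). Receptor-chamber concentration was used to calculate TED flux.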

[13] = Volume of distribution in dog at 0.5 mg/kg, iv administered as single dose; assay type: ADME, organism-based, Canis lupus familiaris; set-up: dose 0.5 mg/kg, route intravenous; conditions: in vivo; how it was run: as §2
[14] = Metabolic stability in human liver microsomes assessed as half life; assay type: ADME, Microsome
[15] = Oral bioavailability in dog at 2 mg/kg administered as single dose; assay type: ADME, organism-based, Canis lupus familiaris; conditions: in vivo; how it was run: as §2
[16] = Metabolic stability in rat liver microsomes assessed as half life; assay type: ADME, Microsome
[17] = Elimination half life in dog at 0.5 mg/kg, iv administered as single dose; assay type: ADME, organism-based, Canis lupus familiaris; set-up: dose 0.5 mg/kg, route intravenous; conditions: in vivo, read-out: beta t1/2 (converted); how it was run: as §2
[18] = target: 3',5'-cyclic-AMP phosphodiesterase 4C (Homo sapiens, UniProt Q08493); test: Inhibition of PDE4C
Sequence of 3',5'-cyclic-AMP phosphodiesterase 4C (Q08493 whole entry): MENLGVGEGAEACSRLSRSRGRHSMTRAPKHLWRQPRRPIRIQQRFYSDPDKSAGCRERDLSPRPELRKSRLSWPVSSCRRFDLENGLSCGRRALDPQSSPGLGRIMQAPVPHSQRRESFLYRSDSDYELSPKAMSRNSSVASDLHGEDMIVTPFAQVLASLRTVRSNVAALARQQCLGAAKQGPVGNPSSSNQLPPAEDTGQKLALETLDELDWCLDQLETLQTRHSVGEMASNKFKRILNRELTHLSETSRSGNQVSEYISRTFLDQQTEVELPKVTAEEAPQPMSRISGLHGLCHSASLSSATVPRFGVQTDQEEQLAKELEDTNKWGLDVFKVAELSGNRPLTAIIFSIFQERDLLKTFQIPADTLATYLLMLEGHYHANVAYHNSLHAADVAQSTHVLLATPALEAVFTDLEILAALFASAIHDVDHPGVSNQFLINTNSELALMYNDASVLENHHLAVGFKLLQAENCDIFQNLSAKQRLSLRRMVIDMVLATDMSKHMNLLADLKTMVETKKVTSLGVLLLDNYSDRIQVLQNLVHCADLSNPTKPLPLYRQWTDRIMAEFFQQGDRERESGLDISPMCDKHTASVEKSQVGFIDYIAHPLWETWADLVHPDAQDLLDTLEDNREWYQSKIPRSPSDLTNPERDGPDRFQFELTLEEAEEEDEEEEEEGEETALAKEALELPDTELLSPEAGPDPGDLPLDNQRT

[19] = target: 3',5'-cyclic-AMP phosphodiesterase 4D (Homo sapiens, UniProt Q08499); test: Inhibition of PDE4D
Sequence of 3',5'-cyclic-AMP phosphodiesterase 4D (Q08499 whole entry): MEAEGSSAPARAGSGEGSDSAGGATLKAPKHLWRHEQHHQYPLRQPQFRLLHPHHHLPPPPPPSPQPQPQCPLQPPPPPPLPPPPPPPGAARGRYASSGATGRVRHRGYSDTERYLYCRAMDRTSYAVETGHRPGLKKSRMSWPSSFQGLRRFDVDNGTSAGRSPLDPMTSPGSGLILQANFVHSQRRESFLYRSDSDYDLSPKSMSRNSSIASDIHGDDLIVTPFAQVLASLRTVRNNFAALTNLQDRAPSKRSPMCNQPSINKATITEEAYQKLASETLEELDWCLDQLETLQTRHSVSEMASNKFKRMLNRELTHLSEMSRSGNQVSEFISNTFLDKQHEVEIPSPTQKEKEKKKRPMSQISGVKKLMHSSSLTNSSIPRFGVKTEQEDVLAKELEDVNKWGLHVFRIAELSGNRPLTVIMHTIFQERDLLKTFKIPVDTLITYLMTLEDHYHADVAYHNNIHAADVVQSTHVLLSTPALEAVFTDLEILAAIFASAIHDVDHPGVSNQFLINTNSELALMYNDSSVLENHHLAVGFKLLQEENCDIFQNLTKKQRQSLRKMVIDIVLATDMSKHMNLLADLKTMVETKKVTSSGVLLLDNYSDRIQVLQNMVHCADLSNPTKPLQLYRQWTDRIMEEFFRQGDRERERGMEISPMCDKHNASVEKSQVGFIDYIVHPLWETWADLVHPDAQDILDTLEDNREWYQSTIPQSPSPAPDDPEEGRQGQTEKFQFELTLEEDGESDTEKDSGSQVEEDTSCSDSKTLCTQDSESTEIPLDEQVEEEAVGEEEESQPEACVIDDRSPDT

[20] = Saturated solubility in propylene glycol-citrate buffer-ethanol; assay type: physicochemical
[21] = Dissociation constant, pKa of the compound; assay type: physicochemical
[22] = target: 3',5'-cyclic-AMP phosphodiesterase 4B (Homo sapiens, UniProt Q07343); test: Inhibition of PDE4B
Sequence of 3',5'-cyclic-AMP phosphodiesterase 4B (Q07343 whole entry): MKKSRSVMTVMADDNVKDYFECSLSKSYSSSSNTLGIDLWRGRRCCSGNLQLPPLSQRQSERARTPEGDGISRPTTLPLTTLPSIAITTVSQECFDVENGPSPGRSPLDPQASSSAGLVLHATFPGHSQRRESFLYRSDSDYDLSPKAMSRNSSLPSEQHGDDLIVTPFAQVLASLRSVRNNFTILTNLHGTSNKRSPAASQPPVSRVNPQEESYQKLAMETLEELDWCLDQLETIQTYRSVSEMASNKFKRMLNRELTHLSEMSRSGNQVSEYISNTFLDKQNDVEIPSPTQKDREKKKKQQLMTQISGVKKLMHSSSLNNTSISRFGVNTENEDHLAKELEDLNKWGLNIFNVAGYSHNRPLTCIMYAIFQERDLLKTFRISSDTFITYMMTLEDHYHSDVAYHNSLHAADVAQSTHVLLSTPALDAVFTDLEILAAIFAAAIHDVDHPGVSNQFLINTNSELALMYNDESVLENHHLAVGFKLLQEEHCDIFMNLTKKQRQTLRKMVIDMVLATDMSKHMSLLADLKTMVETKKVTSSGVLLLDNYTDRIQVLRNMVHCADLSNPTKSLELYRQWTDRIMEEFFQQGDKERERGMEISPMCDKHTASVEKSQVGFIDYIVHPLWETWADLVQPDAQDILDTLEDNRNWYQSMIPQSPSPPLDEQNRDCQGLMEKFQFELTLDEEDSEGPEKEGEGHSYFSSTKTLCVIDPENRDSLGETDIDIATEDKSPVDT

Fibroblast [23] = test: Reduction in collagen deposition in human fibroblasts after 8 days by HPLC; assay type: functional, cell-based
[24] = Drug level in pig skin assessed as steady state concentration at 0.9 mg/ml in 50% aqueous propylene glycol administered tropically after 24 hrs; assay type: ADME, tissue-based, Sus scrofa, Zone of skin; conditions: topical or ocular, read-out: Drug uptake
How it was run: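 Applied topically to intact pig skin as a 0.9 mg/ml solution in 50% aqueous propylene glycol. Tissue level was measured in the upper dermis as the steady-state concentration at 24 h.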

[25] = Volume of distribution in rat at 2 mg/kg, iv administered as single dose; assay type: ADME, organism-based; set-up: dose 2 mg/kg, route intravenous; conditions: in vivo; how it was run: as §1
[26] = Plasma clearance in dog at 0.5 mg/kg, iv administered as single dose; assay type: ADME, organism-based, Canis lupus familiaris; set-up: dose 0.5 mg/kg, route intravenous; how it was run: as §2
[27] = Tmax in dog at 2 mg/kg, po administered as single dose; assay type: ADME, organism-based, Canis lupus familiaris; set-up: dose 2 mg/kg, route oral; conditions: in vivo; how it was run: as §2
[28] = target: 3',5'-cyclic-AMP phosphodiesterase 4A (Homo sapiens, UniProt P27815); test: Inhibition of PDE4A
Sequence of 3',5'-cyclic-AMP phosphodiesterase 4A (P27815 whole entry): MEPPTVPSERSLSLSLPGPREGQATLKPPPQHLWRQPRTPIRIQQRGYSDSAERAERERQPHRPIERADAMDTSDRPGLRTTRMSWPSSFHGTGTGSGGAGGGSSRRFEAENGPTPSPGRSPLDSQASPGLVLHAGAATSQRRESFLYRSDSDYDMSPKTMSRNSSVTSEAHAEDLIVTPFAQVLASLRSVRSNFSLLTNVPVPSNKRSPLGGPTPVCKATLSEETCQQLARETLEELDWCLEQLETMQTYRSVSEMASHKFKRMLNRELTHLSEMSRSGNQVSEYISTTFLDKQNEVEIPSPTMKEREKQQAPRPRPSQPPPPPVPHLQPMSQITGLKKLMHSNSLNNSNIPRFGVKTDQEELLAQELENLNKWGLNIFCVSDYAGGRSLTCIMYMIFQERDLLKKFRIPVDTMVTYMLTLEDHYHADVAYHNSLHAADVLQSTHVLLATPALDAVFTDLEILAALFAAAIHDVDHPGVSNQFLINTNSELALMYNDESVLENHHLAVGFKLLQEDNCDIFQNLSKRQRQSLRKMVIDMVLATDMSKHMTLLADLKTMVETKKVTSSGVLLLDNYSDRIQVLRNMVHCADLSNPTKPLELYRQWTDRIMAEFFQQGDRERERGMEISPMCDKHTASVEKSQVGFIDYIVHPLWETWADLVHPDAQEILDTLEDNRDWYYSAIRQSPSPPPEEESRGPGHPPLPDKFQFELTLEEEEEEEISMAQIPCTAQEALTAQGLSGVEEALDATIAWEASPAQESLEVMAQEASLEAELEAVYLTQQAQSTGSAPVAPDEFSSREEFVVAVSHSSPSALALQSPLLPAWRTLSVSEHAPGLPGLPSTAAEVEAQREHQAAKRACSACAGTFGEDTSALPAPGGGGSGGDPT

With `NC(=O)c1coc([C@H](CCCC2CCCCC2)CC(=O)NO)n1` as the molecule, how does the IC50 [1] read?
The IC50 was 73 nM.

Which IC50 [1] does the source give for `CCCNC(=O)c1noc([C@H](CCCC2CCCCC2)CC(=O)NO)n1` here?
The IC50 was 32 nM.

With `O=C(O)CNC(=O)c1noc([C@H](CCCC2CCCCC2)CC(=O)NO)n1` as the molecule, how does the IC50 [1] read?
Its IC50 is 21 nM.

For `CN1CCN(C(=O)c2noc([C@H](CCCC3CCCCC3)CC(=O)NO)n2)CC1`, which IC50 [1] is on record?
The IC50 was 54 nM.

With `O=C(C[C@@H](CCCC1CCCCC1)c1nc(C(=O)N2CCCC2)no1)NO` as the molecule, how does the IC50 [1] read?
The IC50 was 43 nM.

With `CNC(=O)c1noc([C@H](CCCC2CCCCC2)CC(=O)NO)n1` as the molecule, how does the IC50 [1] read?
The IC50 was 28 nM.

With `O=C(C[C@@H](CCCC1CCCCC1)c1nc(C(=O)NCC2CC2)no1)NO` as the molecule, how does the IC50 [1] read?
The IC50 was 33 nM.

For `CN(Cc1ccccc1)C(=O)c1noc([C@H](CCCC2CCCCC2)CC(=O)NO)n1`, which IC50 [1] is on record?
Its IC50 is 65 nM.

With `Cc1oc([C@H](CCCC2CCCCC2)CC(=O)NO)nc1C(N)=O` as the molecule, how does the IC50 [1] read?
The IC50 was 17 nM.

Which IC50 [1] does the source give for `CN(C)C(=O)c1coc([C@H](CCCC2CCCCC2)CC(=O)NO)n1` here?
The IC50 was 45 nM.

For `O=C(C[C@@H](CCCC1CCCCC1)c1nc(C(=O)N2CCCCC2)no1)NO`, which IC50 [1] is on record?
The IC50 was 26 nM.

For `O=C(C[C@@H](CCCC1CCCCC1)c1nc(C(=O)NCc2ccccc2)no1)NO`, which IC50 [1] is on record?
The IC50 was 57 nM.

For `O=C(C[C@@H](CCCC1CCCCC1)c1nc(C(=O)NCc2ccccn2)no1)NO`, which IC50 [1] is on record?
Its IC50 is 37 nM.

For `CC(C)NC(=O)c1noc([C@H](CCCC2CCCCC2)CC(=O)NO)n1`, which IC50 [1] is on record?
The IC50 was 21 nM.

Which results are given for `CN(C)C(=O)c1noc([C@H](CCCC2CCCCC2)CC(=O)NO)n1`?
Activity (Fibroblast [2]): 67%; IC50 [3]: 9.3 nM; IC50 (Stromelysin-1): 28000 nM; logD [4]: 3.6; solubility [5]: 900 µg/mL (≈ 2550 µM); IC50 [1]: 10 nM; TED (Zone of skin [6]): 2.6 microg/cm2/h

Which IC50 [1] does the source give for `O=C(C[C@@H](CCCC1CCCCC1)c1nc(C(=O)N2CCOCC2)no1)NO` here?
The IC50 was 25 nM.

Which IC50 [1] does the source give for `Cc1oc([C@H](CCCC2CCCCC2)CC(=O)NO)nc1C(=O)N(C)C` here?
The IC50 was 17 nM.

For `NC(=O)c1noc([C@@H](CCCC2CCCCC2)CC(=O)NO)n1`, which IC50 [1] is on record?
Its IC50 is > 2000 nM.

For `CN(Cc1ccccn1)C(=O)c1noc([C@H](CCCC2CCCCC2)CC(=O)NO)n1`, which IC50 [1] is on record?
The IC50 was 40 nM.

With `NC(=O)c1noc([C@H](CCCC2CCCCC2)CC(=O)NO)n1` as the molecule, how does the Activity (Fibroblast [2]) read?
The Activity was 76%.

And the half-life [7]?
The half-life was 48 min.

And the clearance [8]?
The clearance was 157 mL/min/kg.

And the concentration at 2 h [9]?
Its concentration at 2 h is < 100 ng/mL.

And the half-life [10]?
The half-life was 9 min.

What about the Cmax [11] of the same molecule?
The Cmax was 110 ng/mL.

What about the IC50 [3] of the same molecule?
The IC50 was 26 nM.

What about the TED (Zone of skin [12]) of the same molecule?
Its TED is 1.59 microg/cm2/h.

And the Vd [13]?
Its Vd is 4.6 L/kg.

What about the logD [4] of the same molecule?
The logD was 2.6.

What about the half-life [14] of the same molecule?
The half-life was 19 min.

And the bioavailability [15]?
Its bioavailability is 13%.

And the half-life [16]?
Its half-life is < 2 min.

And the half-life [17]?
Its half-life is 90 min.

And the IC50 [18]?
Its IC50 is 2400 nM.

And the IC50 [19]?
Its IC50 is 900 nM.

What about the solubility thermodynamic [20] of the same molecule?
Its solubility thermodynamic is 13800 µg/mL (≈ 42500 µM).

What about the pKa [21] of the same molecule?
The pKa was 9.

What about the IC50 [22] of the same molecule?
Its IC50 is 1500 nM.

And the Activity (Fibroblast [23])?
The Activity was “Dose-dependent effect”.

And the IC50 (Fibroblast [23]; 192 h)?
Its IC50 is 2100 nM.

What about the solubility [5] of the same molecule?
The solubility was 35 µg/mL (≈ 108 µM).

What about the concentration at 24 h [24] of the same molecule?
Its concentration at 24 h is 10 µM.

What about the Vd [25] of the same molecule?
Its Vd is 12 L/kg.

What about the TED (Zone of skin [6]) of the same molecule?
The TED was 0.3 microg/cm2/h.

What about the clearance [26] of the same molecule?
Its clearance is 35 mL/min/kg.

And the Tmax [27]?
The Tmax was 30 min.

What about the IC50 [28] of the same molecule?
The IC50 was 1800 nM.
